Shown are actives, neighbours in structure and some others; about 3.3% of the full set was active somewhere.
Exocytosis inh: lytic granule exocytosis inhibition | TALL-104 LAMP-1 surface exposure, flow cytometry; cells stimulated with thapsigargin and PMA | inhibition, % at 10 µM | 0.66% of 360,000 active | AID 651702;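 active = inhibition above about 55%, limit read from the data; inconclusive = no clear call, values can overlap the other calls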
ABCB6 inh 2: inhibitors of human ABC transporter ABCB6. Q9NP58. K562-ABCB6 porphyrin accumulation, flow cytometry, 1 h; stronger effect = lower value. fluorescence ratio to DMSO, % at 10 µM. 0.19% of 360,000 active;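 active = fluorescence ratio to DMSO below 75%, the collection mean minus 3 SD; inconclusive = too few cells collected in the well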;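 also: signal is porphyrin accumulated inside mitochondria; 100% equals median channel fluorescence of DMSO control wells; lower ratio means ABCB6 inhibition with less porphyrin fluorescence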
CendR NRP1 mod: NRP-1/CendR interaction modulation. AID 602438. inhibition, % at 25 µM. FAM-RPARPAR peptide binding to NRP-1, fluorescence polarization. 0.85% of 360,000 active. O14786;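 active = inhibition or corrected inhibition above about 18%, plus a signal ratio from 0.5 to 1.5, limit read from the data, passing the limit was not always enough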
Target sequence (O14786 whole entry, looked up): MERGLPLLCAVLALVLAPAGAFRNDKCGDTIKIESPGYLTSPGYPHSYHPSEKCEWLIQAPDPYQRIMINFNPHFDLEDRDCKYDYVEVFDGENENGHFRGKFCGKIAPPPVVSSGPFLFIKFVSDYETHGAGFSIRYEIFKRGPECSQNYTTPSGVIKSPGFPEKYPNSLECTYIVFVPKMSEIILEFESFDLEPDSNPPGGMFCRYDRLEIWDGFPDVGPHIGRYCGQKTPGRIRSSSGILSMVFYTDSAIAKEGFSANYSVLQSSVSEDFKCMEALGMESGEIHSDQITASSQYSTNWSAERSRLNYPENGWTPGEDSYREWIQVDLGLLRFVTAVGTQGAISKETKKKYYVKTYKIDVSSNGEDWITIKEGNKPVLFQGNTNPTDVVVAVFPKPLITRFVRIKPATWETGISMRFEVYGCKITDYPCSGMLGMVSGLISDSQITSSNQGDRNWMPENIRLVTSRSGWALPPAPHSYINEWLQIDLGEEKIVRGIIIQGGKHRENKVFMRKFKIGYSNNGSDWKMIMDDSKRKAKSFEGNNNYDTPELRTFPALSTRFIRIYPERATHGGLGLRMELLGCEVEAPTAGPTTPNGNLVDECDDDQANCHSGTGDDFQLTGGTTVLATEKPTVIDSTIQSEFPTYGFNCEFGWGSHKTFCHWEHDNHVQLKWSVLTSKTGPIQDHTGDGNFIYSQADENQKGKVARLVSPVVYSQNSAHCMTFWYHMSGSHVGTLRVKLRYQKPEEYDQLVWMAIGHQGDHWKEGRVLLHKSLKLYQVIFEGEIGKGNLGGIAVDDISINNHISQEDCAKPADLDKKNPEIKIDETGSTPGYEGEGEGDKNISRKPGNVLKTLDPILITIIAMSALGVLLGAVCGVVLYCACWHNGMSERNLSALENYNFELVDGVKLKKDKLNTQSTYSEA
ATG4B inhibitor: ATG4B (human) cysteine protease inhibition; 0.51% of 340,000 active; ATG4B cleavage of LC3-PLA2, NBD-HPC fluorescence, 1 h; Q9Y4P1; inhibition, % at 8.33 µM; in the data active = inhibition above about 40%
Arrestin-AP2 inh: human beta-arrestin and AP2 interaction inhibition; FITC-arrestin peptide / GST-AP2 beads, flow cytometry; AP2 beta2 appendage carries R879A mutation; inhibition, % at 10 µM; 0.31% of 340,000 active; AID 504490;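 active = inhibition above a set limit, near 3 SD of compounds lacking own fluorescence, cut at about 54% in these data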;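 also: plate controls were DMSO wells for no effect and 5 µM unlabelled arrestin peptide for full effect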
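Assay system: GST-AP2 R879A bound to glutathione beads, E. coli-expressed; Medium: PBS with 0.05% Tween 20 and 0.1% BSA; Also added: fluorescein-tagged arrestin peptide at 50 nM final; Timing: 12 min plus 1 h, RT; Measured by: flow cytometry, FL1 (488/535 nm); Evaluation: percent drop in bead-associated FITC signal.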
Myeloid diff MLP: compounds promoting myeloid differentiation; ER-HoxA9 myeloid progenitors, lysozyme-GFP differentiation, flow cytometry; 1% of 360,000 active; calls only at 10 µM; AID 624256;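 active = normalized GFP-positive differentiation at or above the plate's own cutoff, the solvent-only control mean plus 3 SD; inconclusive = no clear call, values can overlap the other calls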;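 also: cells exposed to compound for four days before flow analysis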
The depositor's hits bear a star; ! = a repeat was not active.

For NS(=O)(=O)c1ccc(N2N=C(c3ccccc3)CC2c2ccccc2Cl)cc1 (stereo unspecified) the results were Exocytosis inh 7, ABCB6 inh 2 97, CendR NRP1 mod -1, ATG4B inhibitor 3, Arrestin-AP2 inh 13 and Myeloid diff MLP inactive.
For Cc1c(Nc2cc(Cl)c3nonc3c2[N+](=O)[O-])c(=O)n(-c2ccccc2)n1C the results were Exocytosis inh 8, ABCB6 inh 2 38*, CendR NRP1 mod 4, ATG4B inhibitor -2, Arrestin-AP2 inh 32 and Myeloid diff MLP inconclusive.
Screening CC(=O)NC(CC(=O)Nc1ccc(S(=O)(=O)N2CCCC2)cc1)c1ccccc1 (stereo unspecified) returned Exocytosis inh -1, ABCB6 inh 2 102, CendR NRP1 mod 5, ATG4B inhibitor -7, Arrestin-AP2 inh -1 and Myeloid diff MLP inactive.
For Cc1cc(C)c(S(=O)(=O)N2CCCCC2CCNC(=O)C(=O)NC2CC2)c(C)c1 (stereo unspecified) the results were Exocytosis inh -4, ABCB6 inh 2 83, CendR NRP1 mod 6, ATG4B inhibitor -4, Arrestin-AP2 inh -7 and Myeloid diff MLP active.
For O=S1(=O)CC(N2CCCCC2)C1CN1CCCCC1 (stereo unspecified) the results were Exocytosis inh -12, ABCB6 inh 2 94, CendR NRP1 mod 4 and Myeloid diff MLP inactive.
Screening CCOc1ccc(N(CC(=O)NCc2ccc(F)cc2)C(=O)CCC(=O)Nc2nccs2)cc1 returned Exocytosis inh 8, ABCB6 inh 2 96, CendR NRP1 mod -7, ATG4B inhibitor -15, Arrestin-AP2 inh 14 and Myeloid diff MLP inactive.
`CN1CCN(Cc2nc3ccccc3c(=O)n2Cc2nc(-c3ccc4ccccc4c3)cs2)CC1` gave Exocytosis inh 65*!, ABCB6 inh 2 80, CendR NRP1 mod 2, ATG4B inhibitor 1, Arrestin-AP2 inh -4 and Myeloid diff MLP inconclusive.
For CC(=O)NS(=O)(=O)c1ccc(N=NN2CCOCC2)cc1 the results were Exocytosis inh -2, ABCB6 inh 2 99, CendR NRP1 mod 27*, ATG4B inhibitor 3, Arrestin-AP2 inh 2 and Myeloid diff MLP inactive.
For O=C(COC(=O)C1CCC1)Nc1ccc(OC(F)F)cc1 the results were Exocytosis inh -2, ABCB6 inh 2 104, CendR NRP1 mod -6, ATG4B inhibitor -14, Arrestin-AP2 inh -4 and Myeloid diff MLP inactive.
For Cc1ccc(S(=O)(=O)Nc2ccc(N3CCN(C)CC3)nc2)cc1 the results were Exocytosis inh 5, ABCB6 inh 2 102, CendR NRP1 mod -11, ATG4B inhibitor 2, Arrestin-AP2 inh -7 and Myeloid diff MLP active.
`COc1c(O)cccc1[C@H](O)C1CCN(CCc2ccc(F)cc2)CC1` gave Exocytosis inh -12, ABCB6 inh 2 103, CendR NRP1 mod 43*, ATG4B inhibitor -4, Arrestin-AP2 inh 2 and Myeloid diff MLP inactive.
Cc1ccc(-c2nc(NC(=O)CSc3nnc4scc(-c5ccccc5)n34)ns2)cc1 was read as Exocytosis inh 10, ABCB6 inh 2 101, CendR NRP1 mod 1, ATG4B inhibitor 4, Arrestin-AP2 inh -4 and Myeloid diff MLP active.
For CN1C[C@@H]2[C@@H]3C(=O)N(C)C(=O)[C@@H]3[C@](Cc3ccccc3)(C1=O)N2C(=O)c1ccc(F)cc1 the results were Exocytosis inh -5, ABCB6 inh 2 96, CendR NRP1 mod -12, ATG4B inhibitor 2, Arrestin-AP2 inh 18 and Myeloid diff MLP inactive.
For C#CC(=O)N(c1cc(OC)ccc1OC)C(C(=O)NC1CCCC1)c1cccs1 (stereo unspecified) the results were Exocytosis inh 21, ABCB6 inh 2 64*, CendR NRP1 mod 7, ATG4B inhibitor -1, Arrestin-AP2 inh 9 and Myeloid diff MLP inactive.
Screening CCOC(=O)c1c2c3c(c(Cl)ccc3[nH]c1=O)C(=O)c1ccccc1-2 returned Exocytosis inh 92*, ABCB6 inh 2 123, CendR NRP1 mod 1, ATG4B inhibitor -1, Arrestin-AP2 inh -4 and Myeloid diff MLP inactive.
For Cc1csc(SCC(=O)Nc2ccc3[nH]c(=O)[nH]c3c2)n1 the results were Exocytosis inh 0, ABCB6 inh 2 102, CendR NRP1 mod 16, ATG4B inhibitor 2, Arrestin-AP2 inh 6 and Myeloid diff MLP inactive.
For COC/C=C/C1=CC2=CC(=O)C(C)(OC(=O)c3cnc4ccccc4n3)C(=O)C2=CN1C(CO)CO (stereo unspecified) the results were Exocytosis inh -6, ABCB6 inh 2 89, CendR NRP1 mod 37*, ATG4B inhibitor -12, Arrestin-AP2 inh 18 and Myeloid diff MLP inactive.

From PubChem BioAssay
